This is a sample that favours compounds with a hit; in the whole collection about 5.5% have one here.
PostGolgi ctrl = growth of the yeast control strain, post-Golgi counter-screen | efflux-deficient yeast background strain, growth absorbance A615, 16 h | inhibition, % at 10 µM | 98,000 compounds, 5% hits | AID 738
Ecoli tolC = growth inhibitors of E. coli BW25113 tolC mutant. growth inhibition, % at 10 µM (by protocol). OD615. 65,000 compounds, 2.2% hits. AID 573;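 active = growth inhibition at or above a cutoff equal to the mean over every tested compound plus 3 SD, cut at about 60% in these data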;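 also: growth measured after 20 h incubation at 37 °C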
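Material: E. coli BW25113 ΔtolC::kan, tolC deletion mutant strain. Measure: percent growth inhibition. Schedule: 37 °C, 20 h exposure. Doses: single-point testing at 10 µM. Signal: A615 absorbance measurement. Buffer or medium: kanamycin-containing LB broth (50 µg/mL).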
PLAP act = activates human placental alkaline phosphatase | P05187 | purified PLAP enzyme, luminescent substrate read-out; active compounds read high | activation fold at 20 µM | 96,000 compounds, 1.2% hits | AID 696; in the data active = activation fold above about 2
Target sequence (P05187 whole entry, looked up): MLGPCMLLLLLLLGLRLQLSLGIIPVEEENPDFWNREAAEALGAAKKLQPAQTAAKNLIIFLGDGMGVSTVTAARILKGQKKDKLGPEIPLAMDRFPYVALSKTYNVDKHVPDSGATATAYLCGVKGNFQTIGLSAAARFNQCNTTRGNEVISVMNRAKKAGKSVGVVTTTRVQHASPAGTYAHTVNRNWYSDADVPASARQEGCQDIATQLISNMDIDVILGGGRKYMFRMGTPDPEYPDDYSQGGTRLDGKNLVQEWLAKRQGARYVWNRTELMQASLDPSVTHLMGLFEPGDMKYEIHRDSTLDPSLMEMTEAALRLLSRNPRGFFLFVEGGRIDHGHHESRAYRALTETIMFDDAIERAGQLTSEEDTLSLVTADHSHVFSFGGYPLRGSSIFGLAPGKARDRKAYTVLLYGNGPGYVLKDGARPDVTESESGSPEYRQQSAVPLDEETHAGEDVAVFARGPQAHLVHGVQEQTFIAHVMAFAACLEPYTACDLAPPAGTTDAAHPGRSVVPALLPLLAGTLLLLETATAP
E coli WT exp = E. coli BW25113 growth inhibition, expanded screen; OD600 absorbance; growth inhibition, % at 100 µM; 98,000 compounds, 0.15% hits;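 active = growth inhibition above about 50% at one test dose, limit read from the data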;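 also: growth measured after 20 h incubation at 37 °C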
HePTP inh = inhibitors of human HePTP phosphatase | P35236 | recombinant HePTP phosphatase activity, OD absorbance | inhibition, % at 20 µM | 110,000 compounds, 0.64% hits | AID 521; in the data active = inhibition above about 50%;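 also: plate controls were vehicle for no effect and reference inhibitor for full effect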
PostGolgi yeast = growth inhibition of a yeast mutant, post-Golgi transport screen; post-Golgi transport phenotypic cell assay; inhibition, % at 10 µM; 98,000 compounds, 0.9% hits;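 also: yeast cells grown in 1536-well plates; yeast grown about 18 h at 30C before absorbance read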
An asterisk follows results filed as active; x = no result given. Rule as the data show it, unless noted: active = inhibition above about 30%; inactive = the rest.

SMILES	PostGolgi ctrl	Ecoli tolC	PLAP act	E coli WT exp	HePTP inh	PostGolgi yeast
Cc1cc(C(=O)Nc2sc3c(c2C#N)CCC(C)C3)cs1 (stereo not given)	9.8	-10.6	0.9	-13.0	7.1	-22.0
COc1ccc(-n2c(SCC(=O)Nc3ccccc3)nc3c(c2=O)SCC3)cc1	40.3*	14.1	1.1	-7.0	2.3	-2.6
CC(C)=CC(=O)OCC(=O)Nc1ccc(F)cc1Cl	33.0*	-7.1	0.8	1.0	-1.2	12.4
COc1ccc(C(=O)c2c(C(F)(F)F)oc3c2C(=O)c2ccccc2C3=O)cc1	45.8*	x	1.2	-18.0	x	84.4*
CCCCc1ccc(Nc2nc(CCC)cc(=O)[nH]2)cc1	51.6*	100.0*	1.2	2.0	9.1	5.9
c1ccc2c(c1)ncn2-c1ncnc2sc3c(c12)CCCC3	12.8	x	1	1.0	x	-9.3
COc1cccc(/C=N\NC(=O)C2C(=O)NCC2c2ccccc2)c1O (stereo not given)	2.5	x	2.5*	10.0	x	7.9
Cn1c(CSc2nc3ccccc3s2)n[nH]c1=S	4.0	29.3	1.8	17.0	7.2	-6.8
CCOc1cccc(-c2nc3cc(C)ccc3o2)c1	12.0	100.0*	1	0.0	4.2	-15.5
CCc1oc(C(=O)O)cc1COC	32.8*	-27.9	1.2	2.0	7.4	-21.4
COC(=O)c1ccc(C(=O)Nc2cc(Cl)ccc2Cl)cc1NC(=O)c1ccc(N(C)C)cc1	-1.8	x	1	-9.0	x	3.5
Cn1c(Cl)cnc1C1CC(=O)c2cc(Cl)ccc2O1 (stereo not given)	38.3*	5.4	1	-3.0	11.5	-1.8
CC(NC(=O)Nc1nnc(C(F)(F)F)s1)N1C(=O)C2C3C=CC(C3)C2C1=O (stereo not given)	6.4	0.6	x	1.0	-1.8	-0.9
Cc1ccc(C(=O)/C=C/c2ccccc2OCc2ccccc2)cc1	x	x	x	x	-4.9	x
Cc1cc(-c2ccccc2)nc2cc(C(=O)N3CCCc4ccccc43)nn12	x	x	x	x	5.5	x
Cc1cc(C)nc(SCC(=O)Nc2ccc(S(=O)(=O)N3CCCCC3)cc2)n1	16.0	x	2.1*	-6.0	x	-11.0
CCOc1ccc(N2C(=O)NC(=O)/C(=C\c3ccc(-c4ccccc4C(=O)O)o3)C2=O)cc1	x	x	x	x	14.0	x
CCOC(=O)N1CCN(CC(O)COCCC23CC4CC(CC(C4)C2)C3)CC1 (stereo not given)	31.0*	x	1.6	9.0	x	3.9
COc1ccc(-c2cc(C(=O)N3CCCc4ccccc43)no2)cc1OC	20.6	38.6	1.1	-12.0	4.8	8.6
O=C(O)c1cc(-c2ccccn2)n[nH]1	-6.4	x	2.5*	4.0	3.1	0.3
CCOCCCNC(=O)C(c1ccc(Cl)cc1)N1CCN(c2ccccc2)CC1 (stereo not given)	30.6*	2.5	1.2	-5.0	-3.9	4.9
O=[N+]([O-])c1cccc(S(=O)(=O)Nc2ccccc2Br)c1	x	x	x	x	-10.1	x
c1cnc(Nc2nc(-c3cccs3)cs2)nc1	x	x	x	x	102.0*	x
O=C(C1CCCCC1)N1CCC(c2nc3ccccc3[nH]2)CC1	-14.9	12.2	1	2.0	-3.5	-4.7
CCc1c(C)sc(NC(=O)c2ccc(OC)cc2)c1C(N)=O	x	x	x	x	-9.0	x
SMILES	PostGolgi ctrl	Ecoli tolC	PLAP act	E coli WT exp	HePTP inh	PostGolgi yeast
O=C(Nc1ccc(N2CCOCC2)cc1)c1sc2ccccc2c1Cl	x	x	x	x	-7.1	x
Clc1ccc(-n2c(SC/C=C/c3ccccc3)nnc2-c2cccnc2)cc1	35.0*	x	1.6	-18.0	x	-6.7
COc1ccc(N(CC(=O)Nc2ccc(C)c(C)c2)S(=O)(=O)c2c(C)n[nH]c2C)cc1	2.9	19.1	2.1*	3.0	3.3	2.7
CC1CC(C)CN(S(=O)(=O)c2ccc(NC(=O)C3COc4ccccc4O3)cc2)C1 (stereo not given)	38.0*	39.6	x	-11.0	0.2	3.2
O=C(CN(c1ccc(F)cc1)S(=O)(=O)c1ccc2c(c1)OCCO2)Nc1ccccc1	7.4	x	1.5	2.0	x	32.8*
O=C(CC(c1ccccc1)c1ccccc1)Nc1ncn[nH]1	18.9	11.4	2.9*	7.0	-4.4	-5.0
O=C(CC1(O)C(=O)Nc2ccccc21)c1ccc(-n2cccc2)cc1 (stereo not given)	30.8*	-2.3	0.8	7.0	-3.7	-4.2
Cc1cccc(N2CCN(C(=O)C(NS(=O)(=O)c3cccs3)c3ccccc3)CC2)c1C (stereo not given)	39.9*	x	1.7	-8.0	x	-3.8
C=CCOc1nc(-c2ccncc2)nc2ccccc12	48.4*	3.0	1.2	-4.0	6.4	16.7
Cc1c(Cc2ccccc2)c(=O)oc2c(C)c(OCc3nn[nH]n3)ccc12	0.7	53.9	1.3	2.0	-5.1	30.8*
CCCNC(=O)Nc1ccc2c(c1)nc(C)n2C	1.4	x	1	-1.0	x	3.1
COc1ccc(-c2cc(C(=O)N3CCN(C(c4ccccc4)c4ccccc4)CC3)no2)cc1	42.0*	16.0	1	-18.0	-2.9	3.7
CCc1c(C)n(CC(=O)N/N=C/c2ccc(Cl)cc2)n2cnnc2c1=O	x	x	x	x	-2.5	x
Cc1nc2nc(-c3ccccc3)[nH]n2c(=O)c1Cc1ccccc1	2.8	29.3	0.7	-8.0	14.8	-8.0
CCOc1cc(/C=N/O)cc(Br)c1OCc1ccc(Cl)cc1	37.1*	x	1.2	-3.0	x	3.9
Cc1ccc(O)c(-c2cc(C(F)(F)C(F)F)[nH]n2)c1	16.9	37.0	2*	34.0	1.4	11.6
O=C(c1ccco1)N1CCN(c2nc(C3CC3)nc3sc4c(c23)CCCC4)CC1	15.4	77.3*	1.8	-11.0	7.6	12.1
S=C(S)N(CCN(Cc1cccs1)C(=S)S)Cc1cccs1	x	x	x	x	67.2*	x
S=c1[nH]nc(-c2cc(-c3ccco3)[nH]n2)n1-c1ccccc1	-1.9	x	2.1*	0.0	x	-14.1
CCn1c(C)c(C(=O)OC)c(/C=C2\C(=O)C=Cc3ccccc32)c1O	x	x	x	x	-0.1	x
O=S(=O)(c1ccc(Br)cc1)N1CCN(c2ccc3nnc(-c4ccccc4)n3n2)CC1	56.0*	x	1.3	-12.0	x	16.1
O=S(=O)(Nc1ccc(OCc2ccccc2)cc1)c1ccccc1	x	x	x	x	-5.6	x
CCN(CC)c1ccc(Nc2nc(N3CCOCC3)c3ccccc3n2)cc1	12.7	x	1.1	7.0	x	2.4
O=[N+]([O-])c1cc(-n2ncnc2-c2cccc(Br)c2)ccc1Cl	x	x	x	x	-3.2	x
O=S(=O)(N1CCCCC1)N1CCN(c2ccc(F)cc2)CC1	4.7	13.3	1	-2.0	5.0	2.8
SMILES	PostGolgi ctrl	Ecoli tolC	PLAP act	E coli WT exp	HePTP inh	PostGolgi yeast
CCOC(=O)CSc1nc2c(c(=O)n1-c1ccc(OC)cc1)C1(CCCCC1)Cc1ccccc1-2	x	x	x	x	10.0	x
COc1ccc(N2CCN(c3nc(NCCO)nc(N4CCOCC4)n3)CC2)cc1	31.1*	3.2	1.4	5.0	5.9	-4.1
CCC(C)NC(=O)CN(c1ccc(OC)cc1OC)S(=O)(=O)c1ccc(C)cc1 (stereo not given)	x	x	x	x	-2.5	x
CC(=O)N1CCc2cc(S(=O)(=O)NCCC(=O)N3CCN(c4ccccn4)CC3)ccc21	34.8*	-8.6	1	1.0	2.0	9.7
O=C(Nc1nc2ccccc2n1CCOc1ccc(Cl)cc1)c1ccco1	48.8*	77.1*	1.1	1.0	8.7	6.6
COCC(C)NCc1cccc(Oc2ccccc2)c1 (stereo not given)	x	x	x	x	6.9	x

Source: PubChem
